Rows were chosen to be rich in hits. Some 1.6% of all compounds tested hit in one or more screens of this group.
VIM-2 inhibitor – blocks Pseudomonas aeruginosa VIM-2 metallo-beta-lactamase | 290,000 tested, 0.89% active | inhibition, % at 5.6 µM | purified VIM-2, nitrocefin hydrolysis, epi-absorbance fluorescence;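 active means inhibition above the mean of all tested compounds plus 3 SD, cutoff set per screening run, cut at about 7.5% in these data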;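 further: red hydrolysis product quenches plate fluorescence so inhibitors raise well fluorescence; 0% = enzyme with DMSO and 100% = DMSO without enzyme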
FID counter – displaces DNA intercalator in HCV helicase counter-screen | DNA fluorescent intercalator displacement, fluorescence | inhibition, % at 7.9 µM | 290,000 tested, 0.17% active; in the data active means inhibition above about 37%;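 further: 0% = vehicle and 100% = reference compound; higher means more ethidium bromide displaced from hairpin DNA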
IMP-1 inh – blocks Pseudomonas aeruginosa IMP-1 metallo-beta-lactamase; inhibition, % at 5.6 µM; purified IMP-1, nitrocefin hydrolysis, epi-absorbance fluorescence; 290,000 tested, 0.45% active; AID 1556;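 active means inhibition above the mean plus 3 SD of all compounds in the same screening run, cut at about 4.5% in these data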;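 further: 0% = IMP-1 with DMSO and 100% = DMSO wells lacking enzyme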
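Assay system: purified IMP-1; Quantity: IMP-1 0.2 nM before substrate addition; Medium: HEPES buffer pH 7.1 with ZnSO4 and Brij 35; Incubation: 15 min enzyme–compound preincubation, then 25 min nitrocefin reaction, 25 °C; Signal: fluorescence quenching readout, ex 480/em 530 nm; Controls: DMSO with and without IMP-1; Repeats: singlicate testing.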
core dimer inh – blocks dimerization of HCV core protein | TR-FRET GST/Flag-core106 dimerization, 1536-well | inhibition, % at 5 µM | 300,000 tested, 0.33% active | AID 1899;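 active means inhibition above the mean of all tested compounds plus 3 SD, set per screening campaign, cut at about 45% in these data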
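Assay system – GST-tagged and Flag-tagged HCV core protein residues 1-106 · Quantity – core106 proteins, GST 13.5 nM and Flag 17 nM · Benchmarks – unlabelled core106 and no-GST-core106 wells · Read-out basis – percent inhibition of core106 dimerization signal · Detection – time-resolved FRET, ex 340 nm, em 617 and 671 nm · Schedule – 4 h at 22.5 °C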
Active calls of the source: *; x = no result shown.

SMILES	VIM-2 inhibitor	FID counter	IMP-1 inh	core dimer inh
C#CCn1c(-c2ccccc2)ccc(C#N)c1=O	-1	-5	-3	-1
COc1ccc(OC)c(Nc2nc(NCCO)c3ccccc3n2)c1	2	38*	-2	-13
O=C(O)c1cccc(-c2ccc(/C=N/n3cnnc3)o2)c1	11*	1	-3	-11
O=C(NCc1ccco1)c1cc2nc(C3CC3)cc(C(F)(F)F)n2n1	1	-11	-1	15
CC(=O)Nc1ccc(N2C(=O)CSC2c2ccc([N+](=O)[O-])cc2)cc1 (configuration not stated)	-6	-7	-3	1
O=C(O)c1ccccc1C(=O)N1CCc2c([nH]c3ccccc23)C1C(F)(F)F (configuration not stated)	11*	-39	-2	0
Cc1cc(=O)oc2cc(OCC(O)Cn3ccnc3)ccc12 (configuration not stated)	10*	-2	-2	-3
COc1cc(S(=O)(=O)N2CCN(C(=O)c3ccccc3F)CC2)c(OC)cc1NC(C)=O	1	-4	-1	x
Cc1ccccc1CSCC(=O)NC(=O)NCc1ccco1	-5	-8	-3	58*
CCCCc1c(O)nc(SCC(=O)Nc2ccc3c(c2)CCC3)[nH]c1=O	-2	-18	-1	-1
CN1CCN(C(=O)C2=C[C@H](C3CCCCC3)C[C@H](OCc3ccc(CO)cc3)O2)CC1	-1	8	-1	-3
Cc1ccc(N/C(N)=N/c2nc3c(c(=O)[nH]2)CCCC3)c(C)c1	-1	-3	5.0*	-9
O=C(Nc1cccnc1)c1ccc(C(=O)Nc2cccnc2)cc1	-2	0	-3	-3
CC(C)(C)CC(C)(C)NC(=S)Nc1ccc(S(=O)(=O)N2CCOCC2)cc1	-6	-20	-1	6
COc1ccc(OC)c(N2C(=O)[C@@H]3C(c4ccccc4Cl)=NO[C@@H]3C2=O)c1	0	-21	-2	77*
CCN1CCN(c2ccc(NC(=O)c3ccc4c(c3)OCO4)cc2)CC1	9.3*	4	-5	0
CN(C)CCCN(C(=O)c1ccc(C(=O)c2ccccc2)cc1)c1nc2cc3c(cc2s1)OCO3	0	44*	-1	-29
CC(=O)c1ccc(NC(=O)CN2C(=O)/C(=C/C=C/c3ccccc3)SC2=S)cc1	-1	-12	-1	65*
Cc1ccc(C(=O)CSC2=C(C#N)C(c3ccco3)C3=C(CC(C)(C)CC3=O)N2)cc1 (configuration not stated)	2	-8	5.5*	6
COc1cc([N+](=O)[O-])cc(/C=N\NC(=O)C2COc3ccccc3O2)c1O (configuration not stated)	-5	-15	-4	-21
CCCN1Cc2cccc(C(=O)Nc3ccc(CN4CCCC4)cc3)c2C1=O	12*	2	-2	-2
COc1ccc2c(c1)c(/C=C/c1cc[n+](C)cc1)cn2C	9.7*	-5	-1	-22
Cc1cc([N+](=O)[O-])ccc1-c1ccc(/C=N/NC(=O)c2ccc(Br)o2)o1	-2	-7	-3	31
CCOc1ccc(CN2CCC(n3nccc3NC(=O)CCCc3ccccc3)CC2)cc1	3	38*	2	3
O=C(COc1coc(CN2CCN(c3ccccc3F)CC2)cc1=O)NC1CCCCC1	x	x	x	0
SMILES	VIM-2 inhibitor	FID counter	IMP-1 inh	core dimer inh
CC1=NN(c2ccccc2)C(=O)/C1=C\C=C\c1ccccc1	-2	3	-3	20
CNC(=O)C(=O)Nc1c(O)c2ccccc2[nH]c1=O	1	-4	-1	1
COc1cccc(C2=NOC(C(=O)Nc3cc(C)nn3-c3ccccc3)C2)c1OC (configuration not stated)	-3	-14	-3	5
O=C(O)CN1C(=O)/C(=C\c2ccc(OC(=O)c3ccco3)cc2)SC1=S	2	-21	0	-3
Cc1cc(NCCN2CCOCC2)n2c(nc3ccccc32)c1C#N	7	6	-5	-1
Cc1c(C(=O)NCc2cccs2)oc2ccc(Br)cc12	1	-8	5.3*	3
Brc1ccc(C2=Nn3c(nnc3-c3ccncc3)SC2)cc1	9.2*	-3	-3	x
O=C(O)c1ccc2c(c1)C1C=CCC1C(c1ccncc1)N2 (configuration not stated)	1	-14	1	-3
CC(C)=CCN1CCN(Cc2cnc(C)s2)CC1CCO (configuration not stated)	1	-5	0	-2
Cc1ccc2nc(C(Cl)(Cl)Cl)nc(N/N=C/c3ccncc3)c2c1	11*	-4	-3	7
Cc1ccc(CSC2=Nc3ccccc3C3=NC(CC(=O)NCc4ccco4)C(=O)N23)cc1 (configuration not stated)	-1	-24	-1	64*
CN(C)/C=C/C(=O)c1cc(N2CCOCC2)ccc1[N+](=O)[O-]	-2	-17	7.4*	2

Compound activity deposited in PubChem by The Scripps Research Institute Molecular Screening Center.
